Source: ChEMBL document CHEMBL3739347, “Tubulin modulating antifungal and antiproliferative pyrazinone derivatives” (Bioorg Med Chem, 2016)

Key:
Format in all cases: functional
[1] = system: Puccinia triticina; assay: Antifungal activity against Puccinia recondita f. sp. tritici infected in wheat seedlings at 40 ppm relative to control
How it was run: (§1)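 Test suspension sprayed to run-off on Stevens wheat seedlings. Next day inoculated with a Puccinia recondita f. sp. tritici spore suspension. Held 24 h in a saturated atmosphere at 20 °C, then 7 days in a 20 °C growth chamber before disease rating. Rates in ppm. Given as percent control versus untreated control plants.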

[2] = system: Puccinia triticina; assay: Antifungal activity against Puccinia recondita f. sp. tritici infected in wheat seedlings at 10 ppm relative to control; how it was run: as §1
[3] = system: Parastagonospora nodorum; assay: Antifungal activity against Stagonospora nodorum infected in wheat seedlings at 40 ppm relative to control
How it was run: (§2)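 Wheat seedlings, treated the day before, inoculated with a Stagonospora nodorum spore suspension. Held in a saturated atmosphere at 20 °C for 48 h, then 5 days in a growth chamber at 22 °C, then disease rated. Rates in ppm. Scored as percent control relative to untreated control plants.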

[4] = system: Botrytis cinerea; assay: Antifungal activity against Botryotinia fuckeliana infected in orange pixie tomato seedlings at 10 ppm relative to control
How it was run: (§3)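 Orange Pixie tomato seedlings sprayed to run-off with test suspension, then inoculated next day with a Botryotinia fuckeliana spore suspension. Kept saturated at 20 °C for 48 h, then 1 more day at 24 °C in a growth chamber before rating. Rates in ppm. Expressed as percent control relative to untreated control plants.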

[5] = system: Puccinia triticina; assay: Antifungal activity against Puccinia recondita f. sp. tritici infected in wheat seedlings at 2 ppm relative to control; how it was run: as §1
[6] = system: Parastagonospora nodorum; assay: Antifungal activity against Stagonospora nodorum infected in wheat seedlings at 2 ppm relative to control; how it was run: as §2
[7] = system: Parastagonospora nodorum; assay: Antifungal activity against Stagonospora nodorum infected in wheat seedlings at 10 ppm relative to control; how it was run: as §2
[8] = system: Botrytis cinerea; assay: Antifungal activity against Botryotinia fuckeliana infected in orange pixie tomato seedlings at 40 ppm relative to control; how it was run: as §3
[9] = system: Botrytis cinerea; assay: Antifungal activity against Botryotinia fuckeliana infected in orange pixie tomato seedlings at 2 ppm relative to control; how it was run: as §3
[10] = system: Puccinia triticina; assay: Antifungal activity against Puccinia recondita f. sp. tritici infected in wheat seedlings at 200 ppm relative to control; how it was run: as §1
[11] = system: Botrytis cinerea; assay: Antifungal activity against Botryotinia fuckeliana infected in orange pixie tomato seedlings at 200 ppm relative to control; how it was run: as §3
[12] = system: Parastagonospora nodorum; assay: Antifungal activity against Stagonospora nodorum infected in wheat seedlings at 200 ppm relative to control; how it was run: as §2

Structure (SMILES) | Activity [1] [%] | Activity [2] [%] | Activity [3] [%] | Activity [4] [%] | Activity [5] [%] | Activity [6] [%] | Activity [7] [%] | Activity [8] [%] | Activity [9] [%] | Activity [10] [%] | Activity [11] [%] | Activity [12] [%]
O=c1c(-n2cccn2)nc(Cl)c(-c2c(F)cc(F)cc2F)n1-c1cccc(Cl)c1 | 100 | 99 | 99 | 99 | 86 | 73 | 99 | 100 | 97 | – | – | –
C=CCn1c(-c2c(F)cc(F)cc2F)c(Cl)nc(-n2cccn2)c1=O | 99 | 89 | 100 | 99 | 0 | 0 | 97 | 99 | 70 | – | – | –
O=c1c(-n2cccn2)nc(Cl)c(-c2c(F)cc(F)cc2F)n1CC(F)(F)C(F)(F)F | 100 | 99 | 100 | 100 | 91 | 0 | 89 | 100 | 99 | – | – | –
CC[C@H](C)Cn1c(-c2c(F)cccc2F)c(Cl)nc(C(=O)NC)c1=O | 99 | 74 | 51 | 90 | 0 | 0 | 0 | 99 | 57 | – | – | –
CC(C)Cn1c(C(C)(C)C)c(Cl)nc(-n2cccn2)c1=O | 0 | – | 0 | – | – | – | – | 0 | – | 0 | 0 | 0
CC(C)Cn1c(C(C)C)c(Cl)nc(-n2cccn2)c1=O | 18 | – | 0 | – | – | – | – | 99 | – | 98 | 99 | 0
CC[C@H](C)Cn1c(-c2c(F)cccc2F)c(Cl)nc(-n2cncn2)c1=O | 98 | – | 94 | – | – | – | – | 100 | – | 98 | 100 | 100
O=c1c(-n2cccn2)nc(Cl)c(-c2c(F)cc(F)cc2F)n1-c1ccccc1Cl | 100 | 100 | 100 | 100 | 97 | 0 | 94 | 100 | 99 | – | – | –
Cc1ccn(-c2nc(Cl)c(-c3c(F)cccc3F)n(CC(C)C)c2=O)n1 | 100 | 94 | 95 | 100 | 25 | 0 | 0 | 100 | 95 | – | – | –
CCCCn1c(-c2c(F)cc(F)cc2F)c(Cl)nc(-n2cccn2)c1=O | 100 | 88 | 100 | 0 | 26 | 0 | 98 | 100 | 0 | – | – | –
CC(C)Cn1c(-c2c(F)cccc2F)cnc(-n2cccn2)c1=O | 0 | 0 | 0 | – | – | – | 0 | – | – | 98 | – | 0
O=c1c(-n2cccn2)nc(Cl)c(-c2c(F)cc(F)cc2F)n1CC(F)(F)C(F)(F)C(F)(F)F | 99 | 96 | 99 | 99 | 68 | 0 | 78 | 100 | 38 | – | – | –
O=c1c(-n2cccn2)nc(Cl)c(-c2c(F)cc(F)cc2F)n1-c1ccccc1 | 99 | 87 | 99 | 100 | 45 | 60 | 98 | 100 | 100 | – | – | –
CC(C)Cn1c(-c2c(F)ccc(F)c2F)c(Cl)nc(-n2cccn2)c1=O | 100 | 99 | 100 | 98 | 32 | 0 | 87 | 100 | 94 | – | – | –
CC(C)Cn1c(-c2c(F)cccc2F)c(Cl)nc(-c2ccncc2)c1=O | 0 | 0 | 0 | 0 | 0 | 0 | 0 | 0 | 0 | – | – | –
CC[C@H](C)Cn1c(-c2c(F)cccc2F)c(Cl)nc(-n2nccn2)c1=O | 19 | – | 0 | – | – | – | – | 0 | – | 86 | 97 | 0
CC(C)Cn1c(-c2c(F)cccc2F)c(Cl)nc(-c2nccs2)c1=O | 0 | 0 | 0 | 0 | 0 | 0 | 0 | 0 | 0 | – | – | –
CC(Cn1c(-c2c(F)cc(F)cc2F)c(Cl)nc(-n2cccn2)c1=O)C(F)(F)F (configuration not stated) | 100 | 100 | 100 | 99 | 92 | 0 | 0 | 99 | 99 | – | – | –
CC[C@H](C)Cn1c(-c2c(F)cccc2F)c(Cl)nc(C(N)=O)c1=O | 100 | 99 | 95 | 97 | 80 | 0 | 0 | 99 | 92 | – | – | –
CC(C)Cn1c(-c2c(F)cccc2F)c(Cl)nc(-c2cccnc2)c1=O | 0 | 0 | 0 | 0 | 0 | 0 | 0 | 0 | 0 | – | – | –
O=c1c(-n2cccn2)nc(Cl)c(-c2c(F)cc(F)cc2F)n1CC1CC1 | 100 | 100 | 100 | 98 | 80 | 0 | 100 | 99 | 98 | – | – | –
O=c1c(-n2cccn2)nc(Cl)c(-c2c(F)cc(F)cc2F)n1-c1ccc(Cl)cc1 | 100 | 100 | 100 | 99 | 96 | 78 | 100 | 99 | 92 | – | – | –
Cc1nc(-n2cccn2)c(=O)n(CC(C)C)c1-c1c(F)cccc1F | 100 | 92 | 98 | 99 | 0 | 0 | 0 | 100 | 0 | – | – | –
